Reference: ChEMBL document CHEMBL5303300, “EUbOPEN Chemogenomics Library - Multiplex” (2023)
“And” between values parts separate entries of the source, which are not always exact repeats. Identical values can stand only once.

Tests used:
Type in all cases: toxicity, cell-based
[1] = system: U2OS; experiment: Multiplex assay against U2OS; details: human, number of replicates 2
How it was run: (§1)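 On a CQ1 microscope at 37°C and 5% CO2, live cells were imaged after compound addition. They had been stained at seeding with Hoechst33342, BioTracker Green Microtubule Cytoskeleton Dye, MitoTracker Red and Annexin V Alexa Fluor 680. CellPathfinder machine-learning gating assigned cells to Hoechst high-intensity objects or normal cells, normal cells to healthy, pyknosed or fragmented nuclei, and pyknosed cells to mitotic or apoptotic. Tubulin, mitochondrial-mass and membrane-permeability phenotypes are per cents of healthy-nucleus cells.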

[2] = system: HEK-293T; experiment: Multiplex assay against HEK293T; details: human, number of replicates 2; how it was run: as §1
[3] = system: Fibroblast; experiment: Multiplex assay against human fibroblast; details: number of replicates 2; how it was run: as §1
[4] = 12 h, 1 µM, compound concentration 1 uM
[5] = 12 h, 10 µM, compound concentration 10 uM
[6] = 24 h, 1 µM, compound concentration 1 uM
[7] = 24 h, 10 µM, compound concentration 10 uM
[8] = 48 h, 1 µM, compound concentration 1 uM
[9] = 48 h, 10 µM, compound concentration 10 uM

CN1CCN(C(=O)Cc2ccc(N/C(=C3\C(=O)Nc4cc(Cl)ccc43)c3ccccc3)cc2)CC1
Population Apoptotic (%) [1, 4]: 100% and 55% | Population Healthy Nuclei (%) [1, 4]: 57% and 86% | Population Hoechst High Intensity Objects (%) [1, 4]: 0% | Population Membrane Permeable-Phenotype (%) [1, 4]: 8% and 3% | Population Mitochondria Different-Phenotype (%) [1, 4]: 8% and 0% | Population Normal (%) [1, 4]: 100% | Population Pyknosed Nuclei (%) [1, 4]: 7% and 10% | Population Tubulin-Different-Phenotype (%) [1, 4]: 66% and 71% | Population Fragmented Nuclei (%) [1, 5]: 3% and 12% | Population Healthy Nuclei (%) [1, 5]: 81% and 77% | Population Hoechst High Intensity Objects (%) [1, 5]: 0% | Population Mitochondria Different-Phenotype (%) [1, 5]: 0% | Population Mitotic Cells (%) [1, 5]: 43% and 100% | Population Normal (%) [1, 5]: 100% | Population Pyknosed Nuclei (%) [1, 5]: 14% and 9% | Population Tubulin-Different-Phenotype (%) [1, 5]: 55% and 33% | Population Apoptotic (%) [1, 6]: 66% and 69% | Population Healthy Nuclei (%) [1, 6]: 64% and 88% | Population Hoechst High Intensity Objects (%) [1, 6]: 0% | Population Mitochondria Different-Phenotype (%) [1, 6]: 12% and 0% | Population Mitotic Cells (%) [1, 6]: 33% and 30% | Population Normal (%) [1, 6]: 100% and 99% | Population Pyknosed Nuclei (%) [1, 6]: 16% and 9% | Population Tubulin-Different-Phenotype (%) [1, 6]: 79% and 73% | Population Apoptotic (%) [1, 7]: 33% and 62% | Population Fragmented Nuclei (%) [1, 7]: 0% and 4% | Population Healthy Nuclei (%) [1, 7]: 90% and 82% | Population Hoechst High Intensity Objects (%) [1, 7]: 0% | Population Membrane Permeable-Phenotype (%) [1, 7]: 10% and 2% | Population Mitochondria Different-Phenotype (%) [1, 7]: 10% and 3% | Population Mitotic Cells (%) [1, 7]: 66% and 37% | Population Normal (%) [1, 7]: 100% and 99% | Population Pyknosed Nuclei (%) [1, 7]: 9% and 12% | Population Tubulin-Different-Phenotype (%) [1, 7]: 58% and 59% | Population Apoptotic (%) [1, 8]: 75% and 58% | Population Healthy Nuclei (%) [1, 8]: 75% and 89% | Population Hoechst High Intensity Objects (%) [1, 8]: 0% | Population Membrane Permeable-Phenotype (%) [1, 8]: 6% and 0% | Population Mitochondria Different-Phenotype (%) [1, 8]: 3% and 0% | Population Mitotic Cells (%) [1, 8]: 25% and 41% | Population Normal (%) [1, 8]: 100% and 99% | Population Pyknosed Nuclei (%) [1, 8]: 9% and 7% | Population Tubulin-Different-Phenotype (%) [1, 8]: 83% and 85% | Population Apoptotic (%) [1, 9]: 83% and 75% | Population Fragmented Nuclei (%) [1, 9]: 5% and 3% | Population Healthy Nuclei (%) [1, 9]: 84% and 87% | Population Hoechst High Intensity Objects (%) [1, 9]: 0% | Population Membrane Permeable-Phenotype (%) [1, 9]: 2% | Population Mitochondria Different-Phenotype (%) [1, 9]: 8% and 1% | Population Mitotic Cells (%) [1, 9]: 16% and 24% | Population Normal (%) [1, 9]: 100% | Population Pyknosed Nuclei (%) [1, 9]: 10% and 8% | Population Tubulin-Different-Phenotype (%) [1, 9]: 69% and 66% | Population Apoptotic (%) [2, 4]: 28% and 39% | Population Fragmented Nuclei (%) [2, 4]: 2% and 3% | Population Healthy Nuclei (%) [2, 4]: 86% and 84% | Population Hoechst High Intensity Objects (%) [2, 4]: 5% | Population Membrane Permeable-Phenotype (%) [2, 4]: 2% and 4% | Population Mitochondria Different-Phenotype (%) [2, 4]: 10% and 16% | Population Mitotic Cells (%) [2, 4]: 71% and 60% | Population Normal (%) [2, 4]: 94% | Population Pyknosed Nuclei (%) [2, 4]: 11% and 12% | Population Tubulin-Different-Phenotype (%) [2, 4]: 45% and 47% | Total Cell Count [2, 4]: 870 and 527 | Population Apoptotic (%) [2, 5]: 40% and 34% | Population Fragmented Nuclei (%) [2, 5]: 1% | Population Healthy Nuclei (%) [2, 5]: 86% and 81% | Population Hoechst High Intensity Objects (%) [2, 5]: 3% and 5% | Population Membrane Permeable-Phenotype (%) [2, 5]: 4% and 6% | Population Mitochondria Different-Phenotype (%) [2, 5]: 22% and 18% | Population Mitotic Cells (%) [2, 5]: 60% and 65% | Population Normal (%) [2, 5]: 96% and 94% | Population Pyknosed Nuclei (%) [2, 5]: 11% and 16% | Population Tubulin-Different-Phenotype (%) [2, 5]: 67% and 69% | Total Cell Count [2, 5]: 702 and 579 | Population Apoptotic (%) [2, 6]: 29% and 31% | Population Fragmented Nuclei (%) [2, 6]: 4% | Population Healthy Nuclei (%) [2, 6]: 87% | Population Hoechst High Intensity Objects (%) [2, 6]: 9% and 5% | Population Membrane Permeable-Phenotype (%) [2, 6]: 3% | Population Mitochondria Different-Phenotype (%) [2, 6]: 6% and 10% | Population Mitotic Cells (%) [2, 6]: 70% and 68% | Population Normal (%) [2, 6]: 90% and 94% | Population Pyknosed Nuclei (%) [2, 6]: 7% and 8% | Population Tubulin-Different-Phenotype (%) [2, 6]: 28% and 32% | Total Cell Count [2, 6]: 1172 and 750 | Population Apoptotic (%) [2, 7]: 29% and 34% | Population Fragmented Nuclei (%) [2, 7]: 3% and 4% | Population Healthy Nuclei (%) [2, 7]: 88% and 86% | Population Hoechst High Intensity Objects (%) [2, 7]: 4% and 5% | Population Membrane Permeable-Phenotype (%) [2, 7]: 3% and 4% | Population Mitochondria Different-Phenotype (%) [2, 7]: 12% and 9% | Population Mitotic Cells (%) [2, 7]: 70% and 65% | Population Normal (%) [2, 7]: 95% and 94% | Population Pyknosed Nuclei (%) [2, 7]: 8% and 9% | Population Tubulin-Different-Phenotype (%) [2, 7]: 48% | Total Cell Count [2, 7]: 992 and 819 | Population Apoptotic (%) [2, 8]: 17% | Population Fragmented Nuclei (%) [2, 8]: 13% and 7% | Population Healthy Nuclei (%) [2, 8]: 83% and 87% | Population Hoechst High Intensity Objects (%) [2, 8]: 9% and 8% | Population Membrane Permeable-Phenotype (%) [2, 8]: 3% | Population Mitochondria Different-Phenotype (%) [2, 8]: 0% and 1% | Population Mitotic Cells (%) [2, 8]: 82% | Population Normal (%) [2, 8]: 90% and 91% | Population Pyknosed Nuclei (%) [2, 8]: 2% and 4% | Population Tubulin-Different-Phenotype (%) [2, 8]: 12% and 15% | Total Cell Count [2, 8]: 2950 and 1758 | Population Apoptotic (%) [2, 9]: 17% and 42% | Population Fragmented Nuclei (%) [2, 9]: 10% and 8% | Population Healthy Nuclei (%) [2, 9]: 85% and 87% | Population Hoechst High Intensity Objects (%) [2, 9]: 8% and 9% | Population Membrane Permeable-Phenotype (%) [2, 9]: 4% | Population Mitochondria Different-Phenotype (%) [2, 9]: 3% | Population Mitotic Cells (%) [2, 9]: 82% and 58% | Population Normal (%) [2, 9]: 91% and 90% | Population Pyknosed Nuclei (%) [2, 9]: 3% and 4% | Population Tubulin-Different-Phenotype (%) [2, 9]: 31% and 34% | Total Cell Count [2, 9]: 1910 and 1370 | Population Apoptotic (%) [3, 4]: 43% and 30% | Population Fragmented Nuclei (%) [3, 4]: 9% and 8% | Population Healthy Nuclei (%) [3, 4]: 69% | Population Hoechst High Intensity Objects (%) [3, 4]: 0% | Population Membrane Permeable-Phenotype (%) [3, 4]: 5% and 7% | Population Mitochondria Different-Phenotype (%) [3, 4]: 0% and 1% | Population Mitotic Cells (%) [3, 4]: 56% and 69% | Population Normal (%) [3, 4]: 100% | Population Pyknosed Nuclei (%) [3, 4]: 20% and 21% | Population Tubulin-Different-Phenotype (%) [3, 4]: 8% and 15% | Total Cell Count [3, 4]: 178 and 179 | Population Apoptotic (%) [3, 5]: 51% and 36% | Population Fragmented Nuclei (%) [3, 5]: 12% and 11% | Population Healthy Nuclei (%) [3, 5]: 74% and 67% | Population Hoechst High Intensity Objects (%) [3, 5]: 0% | Population Membrane Permeable-Phenotype (%) [3, 5]: 7% and 5% | Population Mitochondria Different-Phenotype (%) [3, 5]: 2% | Population Mitotic Cells (%) [3, 5]: 48% and 63% | Population Normal (%) [3, 5]: 100% | Population Pyknosed Nuclei (%) [3, 5]: 12% and 21% | Population Tubulin-Different-Phenotype (%) [3, 5]: 34% and 26% | Total Cell Count [3, 5]: 240 and 203 | Population Apoptotic (%) [3, 6]: 43% and 52% | Population Fragmented Nuclei (%) [3, 6]: 7% and 12% | Population Healthy Nuclei (%) [3, 6]: 72% and 68% | Population Hoechst High Intensity Objects (%) [3, 6]: 0% | Population Membrane Permeable-Phenotype (%) [3, 6]: 5% | Population Mitochondria Different-Phenotype (%) [3, 6]: 0% and 2% | Population Mitotic Cells (%) [3, 6]: 56% and 47% | Population Normal (%) [3, 6]: 100% | Population Pyknosed Nuclei (%) [3, 6]: 20% and 19% | Population Tubulin-Different-Phenotype (%) [3, 6]: 12% and 10% | Total Cell Count [3, 6]: 193 and 174 | Population Apoptotic (%) [3, 7]: 51% and 56% | Population Fragmented Nuclei (%) [3, 7]: 12% and 17% | Population Healthy Nuclei (%) [3, 7]: 74% and 67% | Population Hoechst High Intensity Objects (%) [3, 7]: 0% | Population Membrane Permeable-Phenotype (%) [3, 7]: 2% | Population Mitochondria Different-Phenotype (%) [3, 7]: 5% and 8% | Population Mitotic Cells (%) [3, 7]: 48% and 43% | Population Normal (%) [3, 7]: 100% and 99% | Population Pyknosed Nuclei (%) [3, 7]: 12% and 14% | Population Tubulin-Different-Phenotype (%) [3, 7]: 35% and 28% | Total Cell Count [3, 7]: 232 and 216 | Population Apoptotic (%) [3, 8]: 64% and 72% | Population Fragmented Nuclei (%) [3, 8]: 12% and 16% | Population Healthy Nuclei (%) [3, 8]: 75% and 68% | Population Hoechst High Intensity Objects (%) [3, 8]: 0% | Population Membrane Permeable-Phenotype (%) [3, 8]: 5% and 3% | Population Mitochondria Different-Phenotype (%) [3, 8]: 0% | Population Mitotic Cells (%) [3, 8]: 36% and 27% | Population Normal (%) [3, 8]: 100% | Population Pyknosed Nuclei (%) [3, 8]: 12% and 15% | Population Tubulin-Different-Phenotype (%) [3, 8]: 9% and 5% | Total Cell Count [3, 8]: 200 and 186 | Population Apoptotic (%) [3, 9]: 65% and 75% | Population Fragmented Nuclei (%) [3, 9]: 11% and 17% | Population Healthy Nuclei (%) [3, 9]: 76% and 65% | Population Hoechst High Intensity Objects (%) [3, 9]: 0% | Population Membrane Permeable-Phenotype (%) [3, 9]: 3% and 1% | Population Mitochondria Different-Phenotype (%) [3, 9]: 4% and 5% | Population Mitotic Cells (%) [3, 9]: 34% and 25% | Population Normal (%) [3, 9]: 100% | Population Pyknosed Nuclei (%) [3, 9]: 12% and 16% | Population Tubulin-Different-Phenotype (%) [3, 9]: 37% and 25% | Total Cell Count [3, 9]: 213 and 212
